Source: PubChem (several laboratories)
NF-kB neuron act: NF-kB expression increase, human neuronal cells; NF-kB reporter expression; stronger effect = higher value; fold change at 12.5 µM; hit rate 1.6% among 190,000; AID 1239; in the data active = fold change above about 3.3
APP 5'UTR act: APP 5'UTR luciferase reporter activation. SH-SY5Y APP 5'UTR luciferase reporter, luminescence; zero percent = DMSO vehicle wells. activation, % at 2 µM. hit rate 1% among 190,000. AID 1276;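 active = activation above a set limit, based on mean plus 3 SD of controls, cut at about 140% in these data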
STAT1 act: increases IFN-gamma driven STAT1 reporter signal; NIH 3T3 STAT1-luciferase reporter, luminescence; 100% = IFN-gamma alone, no compound; activation (% of control), % at 5.5 µM; hit rate 2.6% among 200,000;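 active = activation above the screen-wide mean activation plus 3 SD, cut at about 130% in these data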;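 also: raw ratio to IFN-gamma control signal so 100% means no change and 0% no light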
STAT3 inh-1: reduces IL-6 driven STAT3 reporter signal; hit rate 0.89% among 190,000; U3A cells, IL-6 STAT3-luciferase reporter, luminescence; host cell line lacks STAT1; inhibition, % at 5.5 µM; AID 862;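 active = inhibition above the mean inhibition across all screened compounds plus 3 SD, cut at about 44% in these data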;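 also: 0% = DMSO only wells and 100% = 100 µM nifuroxazide control wells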
STAT3 activator: STAT3 signaling activation. U3A cells, IL-6 STAT3-luciferase reporter, luminescence; 100% = signal with IL-6 EC80 alone. activation (% of control), % at 5.6 µM. hit rate 0.91% among 190,000. AID 871;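 active = activation above the screen-wide mean of compound activation plus 3 SD, cut at about 130% in these data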;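 also: 0% = background luminescence of wells with medium and substrate only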
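Material: human U3A cells carrying STAT3-luciferase construct. Measured by: reporter luminescence signal. Timing: compound 1 h, then IL-6 6 h at 37 °C.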
STAT1 blocker: reduces IFN-gamma driven STAT1 reporter signal. NIH 3T3 STAT1-luciferase reporter, luminescence. inhibition, % at 5.5 µM. hit rate 0.35% among 200,000. AID 920;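 active = inhibition above a set limit, the mean inhibition across all tested compounds plus 3 SD, cut at about 34% in these data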;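 also: 0% = IFN-gamma with DMSO and 100% = IFN-gamma with 300 µM nifuroxazide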
STAT3 inh-2: confirmation of STAT3 signaling inhibitors; U3A cells, IL-6 STAT3 luciferase reporter, luminescence; cell line lacks STAT1; hit rate 45% among 1,200; inhibition, % at 5.7 µM; shares compounds with STAT3 inh-1;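 active = inhibition above the hit cutoff computed for the primary STAT3 screen, cut at about 44% in these data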;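 also: 0% = IL-6 plus DMSO and 100% = IL-6 plus nifuroxazide control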
NFkB inh 2: counter-screen for STAT3 inhibitors: NF-kappaB inhibition | shares compounds with STAT3 inh-1 | HEK293T NF-kB luciferase reporter, TNF-alpha induced | inhibition, % at 5.7 µM | hit rate 36% among 1,200 | AID 1308;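 active = inhibition above the mean of solvent-only control wells plus 3 SD, cutoff set per campaign, cut at about 13% in these data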;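 also: 0% = TNF-alpha with DMSO and 100% = TNF-alpha with MG high control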
STAT1 inh 2: inhibits STAT1, counter-screen to STAT3 inhibitors; shares compounds with STAT3 inh-1; NIH 3T3 STAT1-luciferase reporter, IFN-gamma induced, luminescence; inhibition, % at 5.7 µM; hit rate 27% among 1,200; AID 1317;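 active = inhibition above the mean plus 3 SD of solvent-only control wells, limit set per screening run, cut at about 16% in these data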;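 also: 0% = DMSO with IFN-gamma and 100% = nifuroxazide control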
Numbers without * were called inactive; · = no result given. Rows were chosen to be rich in hits. Some 5.1% of all compounds tested hit in one or more screens of this group.

SMILES	NF-kB neuron act	APP 5'UTR act	STAT1 act	STAT3 inh-1	STAT3 activator	STAT1 blocker	STAT3 inh-2	NFkB inh 2	STAT1 inh 2
Cc1cc(NS(=O)(=O)c2ccc(NC(=O)COc3ccccc3C(C)C)cc2)no1	1	12	104	-3	107	-4	·	·	·
O=C(Nc1ccc(SC(F)(F)F)cc1)c1ccccn1	1.2	150*	76	62*	52	24	24	-21	-119
C/C(N)=C(/C#N)C(=O)CSc1nnc(-c2ccc3c(c2)OCO3)o1	6.9*	100	134*	48*	63	-37	18	-9	-97
CCOC(=O)CCn1c(=O)c2c(nc(Br)n2Cc2ccccc2)n(C)c1=O	0.97	-1	96	4	101	5	·	·	·
Cc1occc1C(=O)Nc1ccccc1NC(=O)c1ccoc1C	·	5	92	2	102	9	·	·	·
O=C(Cn1c(=O)oc2ccccc21)N1CCN(c2ccc(N3CCOCC3)nn2)CC1	1.3	-12	99	3	101	1	·	·	·
Cc1cc(NC(=S)N(Cc2ccc(Cl)cc2)Cc2ccc(C(=O)O)cc2)ccc1Cl	1.2	-3	105	13	91	-6	·	·	·
Cc1cccc(Cn2c(NCCO)nc3c2c(=O)n(C)c(=O)n3C)c1	0.87	9	83	52*	60	19	35	10	20*
CCCCn1c2c(c(=N)c3c1CCC3)CCC2	0.51	0	78	53*	63	24	33	-1	22*
Cc1nn(CC2CC2)c(=O)n1-c1ccccc1F	1.2	7	96	4	100	4	·	·	·
COc1ccc(C(CC(=O)Nc2cc(OC)cc(OC)c2)n2cccc2)cc1 (stereo not drawn)	0.87	17	100	-2	102	0	·	·	·
Cc1cc(C(=O)Cn2cncn2)c(C)n1CCc1ccc(F)cc1	0.96	2	94	12	94	7	·	·	·
O=C(CSc1nnc(Cn2nnc3ccccc32)o1)N(Cc1ccc(Cl)cc1)c1ccccc1	0.69	·	95	53*	55	18	45*	13*	19*
CS(=O)(=O)N(CC(=O)N1CCC(C(N)=O)CC1)c1ccc(Oc2ccccc2)cc1	1.6	-10	105	12	93	-8	·	·	·
CC(C)COc1ccc(-c2nnc(-c3ccco3)o2)cc1	4.3*	187*	116	63*	50	-19	42	-3	-52
CCCCNc1cc(C)nc(NCc2ccccc2)n1	1.7	12	70	44*	64	32	35	13*	27*
CC(C)OC(=O)c1sc2nc(-c3ccccc3)ccc2c1N	0.79	168*	112	61*	56	-13	17	-23	-163
CSc1ccc(-c2nnn(Cc3ccc(Br)cc3)n2)cc1	1.6	-4	105	10	95	-6	·	·	·
CC1(C)OC(=O)N(c2ccccc2)C12C=Cc1c(ccc3ccccc13)O2 (stereo not drawn)	0.88	1	95	2	99	6	·	·	·
COc1ccc(-c2cc(C(=O)NCC3CCCO3)c3ccccc3n2)cc1 (stereo not drawn)	1	20	105	-9	110	-6	·	·	·
Nc1ccc(OCc2ccccc2)cc1	1.7	15	116	3	105	-17	·	·	·
O=C(NC1=NCCS1)C1CC(=O)N(c2ccc(F)cc2)C1 (stereo not drawn)	1.1	9	101	6	95	-1	·	·	·
NC(N)=N/N=C/c1ccccc1OC(F)F	1.1	14	92	0	107	7	·	·	·
CCCCCCCn1c2c(c(=N)c3c1CCC3)CCCC2	1.5	-22	76	81*	34	24	88*	37*	28*
